# SENP6 inh: SENP6 protease inhibitors, primary screen, biochemical, luminescence, uHTS. Recombinant SENP6 catalytic domain, aminoluciferin luminescence. 1.8% of 330,000 active. inhibition, % at 10 µM. Sentrin-specific protease 6 (Homo sapiens), Q9GZR1;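 active = inhibition above about 50% at the single tested dose, limit read from the data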;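 also: plate controls were DMSO wells with enzyme for no effect and DMSO wells lacking enzyme for full effect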
# Target sequence (Q9GZR1 628-1112 limits assumed): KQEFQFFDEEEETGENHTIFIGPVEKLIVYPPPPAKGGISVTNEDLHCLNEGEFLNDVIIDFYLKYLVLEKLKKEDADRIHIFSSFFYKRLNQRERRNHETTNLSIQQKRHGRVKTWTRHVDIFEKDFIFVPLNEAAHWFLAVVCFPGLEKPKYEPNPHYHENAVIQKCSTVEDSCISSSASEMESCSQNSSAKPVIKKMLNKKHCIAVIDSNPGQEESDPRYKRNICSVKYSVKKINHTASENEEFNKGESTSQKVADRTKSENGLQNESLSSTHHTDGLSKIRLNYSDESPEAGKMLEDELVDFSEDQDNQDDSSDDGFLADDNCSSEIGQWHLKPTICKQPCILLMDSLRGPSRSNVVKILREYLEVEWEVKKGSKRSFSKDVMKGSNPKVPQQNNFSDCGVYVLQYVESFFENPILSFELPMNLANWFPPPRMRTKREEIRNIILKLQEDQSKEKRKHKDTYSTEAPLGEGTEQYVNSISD
# SENP1 FRET inh: human SENP1 catalytic domain inhibitors, primary screen, biochemical, FRET, uHTS; recombinant SENP1 catalytic domain, CyPet-SUMO1-YPet FRET cleavage; 0.21% of 360,000 active; inhibition, % at 10 µM; AID 624204, 2012; Sentrin-specific protease 1 (Homo sapiens), Q9P0U3;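 active = inhibition at least 30% at 10 µM, raw YFP signal under a set limit, fluorescence ratio 0.5 to 1.5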;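 also: 0% = enzyme with DMSO and 100% = no enzyme wells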
#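 Test system: hSENP1 catalytic domain, recombinant; Amount: 20 pM final SENP1 enzyme; Medium: Tris pH 8 buffer plus EDTA, NaCl, BME, BSA, NP40, catalase; Schedule: 50 min enzyme reaction, room temperature, light-protected; Technique: FRET fluorescence in CFP and YFP emission channels; Controls: no-enzyme wells low, DMSO-plus-enzyme wells high control.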
# SENP8 block-1: human SENP8 protease inhibitors, primary screen, biochemical, fluorescence, Nedd8 protein substrate, uHTS; Sentrin-specific protease 8 (Homo sapiens), Q96LD8; inhibition, % at 20 µM; recombinant SENP8; 0.64% of 360,000 active; in the data active = inhibition mostly above about 40%, no sharp cut-off; inactive = mostly below about 27%
# SENP8 block-2: SENP8 protease inhibitors, primary screen, biochemical, luminescence; inhibition, % at 10 µM; purified SENP8, Z-RLRGG-aminoluciferin cleavage; Sentrin-specific protease 8 (Homo sapiens), Q96LD8; 1.2% of 330,000 active; in the data active = inhibition above about 50%
# SENP7 block: SENP7 protease inhibitors, primary screen, biochemical, luminescence, uHTS; 1.5% of 330,000 active; recombinant SENP7, Z-RLRGG-aminoluciferin luminescence, 40 min; Sentrin-specific protease 7 (Homo sapiens), Q9BQF6; inhibition, % at 5 µM;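 active = inhibition above about 50% at the single test dose, limit read from the data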;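 also: plate controls were DMSO with enzyme for no effect and no enzyme buffer wells for full effect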
# SENP8 confirm: SENP8 protease inhibitors, retest, confirmation, biochemical, luminescence, single concentration; inhibition, % at 12.5 µM; Recombinant SENP8, Z-RLRGG-aminoluciferin luminescence, 60 min; shares compounds with SENP7 block; 40% of 6,200 active;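 active = mean inhibition across replicates above about 50%, limit read from the data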
# SENP6 confirm: SENP6 protease inhibitors, confirmation, biochemical, luminescence, single concentration; shares compounds with SENP7 block; 58% of 6,200 active; recombinant SENP6, Z-RLRGG-aminoluciferin luminescence; inhibition, % at 12.5 µM; AID 488915, 2010
# SENP7 conf: SENP7 protease inhibitors, retest, confirmation, biochemical, luminescence, single concentration; shares compounds with SENP7 block; recombinant SENP7, Z-RLRGG-aminoluciferin luminescence, 40 min; inhibition, % at 12.5 µM; 69% of 6,200 active; AID 488917, 2010
# Casp3 SENP sel: caspase-3 protease inhibitors, confirmation, selectivity assay for SENP inhibitor project, biochemical, single concentration | shares compounds with SENP7 block | purified caspase-3, Z-DEVD-aminoluciferin luminescence, 60 min | inhibition, % at 12.5 µM | 60% of 6,200 active | AID 488918, 2010;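 active = mean inhibition above about 50%, limit read from the data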;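 also: plate controls were enzyme with DMSO for no effect and wells without caspase-3 for full effect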
# Luc interf: luminescence interference (SENP counter-screen) | shares compounds with SENP7 block | Pre-incubated SENP8/Z-RLRGG-aminoluciferin, luciferase luminescence interference | inhibition, % at 12.5 µM | 39% of 6,200 active | AID 488919;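 active = mean inhibition above about 50% when retested at one dose, limit read from the data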;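 also: plate controls were DMSO wells with completed reaction for no effect and substrate without enzyme for full effect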
# Starred values were filed as active, the others as inactive; . = not tested or not shown. Compounds with a hit are over-represented: about 2.5% of the library has one in this group of screens.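 The calls were made as follows, unless noted: active = mean inhibition above about 50% in the one-dose retest (limit read from the data); inactive = the rest.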
SMILES,SENP6 inh,SENP1 FRET inh,SENP8 block-1,SENP8 block-2,SENP7 block,SENP8 confirm,SENP6 confirm,SENP7 conf,Casp3 SENP sel,Luc interf
Clc1ccc(-c2nnc(NC3=NCCCCC3)o2)cc1,73*,2,29,80*,88*,-24,11,57*,47,12
Cc1cc(OCC(=O)Nc2nnc(C3CC3)s2)ccc1[N+](=O)[O-],13,1,9,10,6,.,.,.,.,.
Cc1nn(C(C)C(=O)NCCc2ccccc2)c(=O)c2cc3occc3n12 (centres undefined),3,-2,-4,-3,-2,.,.,.,.,.
Cn1c(=O)c(S(=O)C2CCCCC2)c(O)c2ccccc21 (centres undefined),-14,-1,12,2,0,.,.,.,.,.
COc1ccc(N=CC2=C(O)c3ccccc3C2=O)c(OC)c1,90*,6,50*,95*,99*,53*,96*,102*,88*,3
O=[N+]([O-])c1ccc(N/N=C/c2cccnc2)cc1,32,-25,-93,3,5,.,.,.,.,.
Cc1[nH]c2ccccc2c1/C=C/c1nc2ccccc2c(=O)[nH]1,-5,-34,-406,-16,3,.,.,.,.,.
COc1ccc(-c2cccc(C(=O)Nc3cccc(C(=O)O)c3)c2)cc1,84*,1,0,53*,59*,69*,83*,96*,20,77*
CC(C)N(CCCNC(=O)Cn1c(=O)c2cccn2c2ccc(F)cc21)Cc1ccccc1,-14,-1,-6,-1,61*,10,7,-5,0,-2
Clc1ccc(/C=C/c2nc3ccccc3[nH]2)cc1,98*,-32,-266,97*,100*,99*,100*,103*,98*,83*
CCOC(=O)c1sc(NN=C(C(=O)OC)C(=O)OC)c(C(=O)OCC)c1C,-4,18,12,-3,8,.,.,.,.,.
COc1cc(/C=C/C(=O)OCC(=O)Nc2cc(C)c(C)cc2[N+](=O)[O-])ccc1O,12,3,8,2,1,.,.,.,.,.
COc1cccc(/C=N/Nc2ccc(S(=O)(=O)O)cc2)c1O,17,-1,-95,4,-10,.,.,.,.,.
CCN(CC)c1nc(N)c2c(N)nc(OC)cc2c1C#N,76*,-43,-487,51*,41,7,12,9,-3,8
COc1cccc(NC(=O)c2nnn(CCc3ccccc3)c2N)c1,72*,1,2,64*,76*,76*,75*,93*,75*,62*
N#C/C(=C\c1ccco1)c1nc2ccccc2s1,89*,-36,-5,87*,88*,88*,91*,97*,84*,30
Cc1ccc(/C=C(\C#N)C(=O)NC(C)C)o1,-4,2,10,-2,0,.,.,.,.,.
CC(C)CSc1oc(-c2ccco2)nc1S(=O)(=O)c1ccccc1,-15,-4,-4,0,3,.,.,.,.,.
COc1ccc(CCNC(=O)CCc2ccc(S(=O)(=O)NCC(C)C)cc2)cc1OC,-1,-1,-3,3,3,.,.,.,.,.
COc1cc(OC)cc(C(=O)Nc2ccc(NC(=O)c3ccco3)c(C)c2)c1,98*,-2,3,94*,96*,4,95*,101*,96*,86*
CSCc1ccc(C(=O)Nc2ccc(C(N)=O)cc2)cc1,82*,0,3,74*,86*,-11,-3,14,55*,4
CN(C)c1ccc(N=Cc2nc(-c3ccccc3)oc2OC(=O)c2cccc(Cl)c2)cc1,64*,-26,25,-11,72*,6,5,-1,26,8
COc1ccc2[nH]c(-c3ccc(C)cc3)cc(=O)c2c1,81*,0,-477,77*,73*,51*,81*,95*,92*,2
COc1cccc(NC(=O)c2cnn(-c3ccccc3)c2C)c1,82*,1,6,78*,85*,8,85*,98*,89*,86*
COc1ccc(C(=O)Nc2ccc(NC(=O)c3ccco3)cc2)cc1,-22,-1,7,1,7,.,.,.,.,.
SMILES,SENP6 inh,SENP1 FRET inh,SENP8 block-1,SENP8 block-2,SENP7 block,SENP8 confirm,SENP6 confirm,SENP7 conf,Casp3 SENP sel,Luc interf
O=C(Nc1ccc2nsnc2c1)c1ccc2c(c1)OCO2,67*,-1,-275,65*,78*,37,57*,88*,80*,46
COc1ccc(C(=O)C(=NNc2ccccc2)c2ccc(OC)cc2)cc1,.,0,11,.,.,.,.,.,.,.
Nn1c(-c2ccccc2)cc(-c2ccccc2)cc1=O,-5,0,-29,-5,-1,.,.,.,.,.
COc1cccc(C(CCc2cc(OC)c(OC)c(OC)c2)NC(C)=O)c1 (centres undefined),.,2,5,.,.,.,.,.,.,.
CN(C(=O)c1ccc(NC(=O)Cc2ccc(NC(=O)C3CCN(S(=O)(=O)c4cccc([N+](=O)[O-])c4)CC3)cc2)cc1)C1CCCC1,.,5,6,.,.,.,.,.,.,.
O=c1oc(-c2ccc([N+](=O)[O-])cc2)nc2ccccc12,7,3,11,-4,-19,.,.,.,.,.
COc1ccccc1CN=c1c([N+](=O)[O-])nn(-c2ccc3c(c2)OCCO3)n1O,46,-2,26,22,59*,-11,2,-9,8,0
CC[n+]1c(/C=C/c2ccc(OC)c(OC)c2)ccc2ccccc21,2,20,-344,-6,4,.,.,.,.,.
Oc1ccc(/C=N/NC(=S)N/N=C/c2ccc(O)cc2)cc1,62*,-2,-77,37,26,54*,52*,76*,85*,59*
COc1ccc(C=NCCc2ccc(OC)c(OC)c2)cc1OC,.,0,-3,.,.,.,.,.,.,.
Cc1cccc(C)c1OCC(=O)Nn1c(C)nc2ccccc2c1=O,-4,1,13,4,5,.,.,.,.,.
Cc1ccc(NC(=O)c2ccc3nsnc3c2)c(Cl)c1,62*,1,-10,49,81*,25,13,17,22,-5
